In ChEMBL document CHEMBL4330069, “Boosting the efficacy of anti-MRSA β-lactam antibiotics via an easily accessible, non-cytotoxic and orally bioavailable FtsZ inhibitor” (Eur J Med Chem, 2019):
Values after ≈ are worked out from the molar mass of the structure shown.

Assays:
[1] = system: Staphylococcus aureus; experiment: Synergistic antibacterial activity against multidrug-resistant Staphylococcus aureus isolate 2973 assessed as fractional Inhibitory concentration index in presence of methicillin by broth microdilution assay; type: functional
[2] = system: Staphylococcus aureus; experiment: Synergistic antibacterial activity against multidrug-resistant Staphylococcus aureus isolate 85 in presence of cloxacillin by broth microdilution assay; type: functional
[3] = system: Staphylococcus aureus; experiment: Synergistic antibacterial activity against multidrug-resistant Staphylococcus aureus isolate 231 in presence of methicillin by broth microdilution assay; type: functional
Summary of the method: (§1)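 Clinical MRSA isolate panel; compound and β-lactam tested alone and in combination by CLSI broth microdilution, compounds dissolved in DMSO, growth inhibition scored by eye, run in duplicate. FIC index = FIC(compound) + FIC(drug), each the MIC in combination divided by the MIC alone; an index ≤ 0.5 was called synergy.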

[4] = system: Staphylococcus aureus; experiment: Antibacterial activity against Staphylococcus aureus ATCC 29213 harboring FtsZ 32 mutation after 20 hrs; type: functional; details: ATCC 29213, 20 h
Summary of the method: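 Broth microdilution MIC per CLSI guidelines, compounds dissolved in DMSO. Resistant mutants were selected by serial passage of ATCC 29213 in LB at 37 °C with shaking at 250 rpm. Each 20 h culture started at half the MIC, and the concentration was doubled at each transfer. Growth inhibition was read by eye, in duplicate.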

[5] = system: Staphylococcus aureus; experiment: Synergistic antibacterial activity against multidrug-resistant Staphylococcus aureus isolate 85 assessed as fractional Inhibitory concentration index in presence of amoxicillin by broth microdilution assay; type: functional
[6] = AUC (0 to infinity) in Sprague-Dawley rat at 1 mg/kg, iv by UPLC-MS/MS analysis; type: ADME, organism-based; set-up: dose 1 mg/kg, time infinity, route intravenous; details: in vivo
[7] = system: Staphylococcus aureus; experiment: Synergistic antibacterial activity against multidrug-resistant Staphylococcus aureus isolate 1136 in presence of cloxacillin by broth microdilution assay; type: functional; summary of the method: as §1
[8] = system: Staphylococcus aureus; experiment: Synergistic antibacterial activity against multidrug-resistant Staphylococcus aureus isolate 757 in presence of methicillin by broth microdilution assay; type: functional
[9] = system: Staphylococcus aureus; experiment: Synergistic antibacterial activity against multidrug-resistant Staphylococcus aureus isolate 774 assessed as fractional Inhibitory concentration index in presence of meropenem by broth microdilution assay; type: functional
[10] = system: Staphylococcus aureus; experiment: Synergistic antibacterial activity against multidrug-resistant Staphylococcus aureus isolate 256 assessed as fractional Inhibitory concentration index in presence of meropenem by broth microdilution assay; type: functional
[11] = system: Staphylococcus aureus; experiment: Synergistic antibacterial activity against multidrug-resistant Staphylococcus aureus isolate 2895 assessed as fractional Inhibitory concentration index in presence of amoxicillin by broth microdilution assay; type: functional
[12] = system: Staphylococcus aureus; experiment: Antibacterial activity against multidrug-resistant Staphylococcus aureus isolate 1344 by broth microdilution assay; type: functional
Summary of the method: (§2)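 Broth microdilution MIC per CLSI guidelines against clinical MRSA isolates, for β-lactams and test compound alone and in combination. Compounds were dissolved in DMSO. Growth was read by eye, in duplicate. FIC index = FIC(compound) + FIC(drug); synergy defined as FIC index ≤0.5.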

[13] = system: Staphylococcus aureus; experiment: Synergistic antibacterial activity against multidrug-resistant Staphylococcus aureus isolate 1344 in presence of meropenem by broth microdilution assay; type: functional; summary of the method: as §1
[14] = system: Staphylococcus aureus; experiment: Synergistic antibacterial activity against multidrug-resistant Staphylococcus aureus isolate 2224 in presence of cefuroxime by broth microdilution assay; type: functional; summary of the method: as §1
[15] = system: Staphylococcus aureus; experiment: Synergistic antibacterial activity against multidrug-resistant Staphylococcus aureus isolate 2919 assessed as fractional Inhibitory concentration index in presence of amoxicillin by broth microdilution assay; type: functional
[16] = system: Staphylococcus aureus; experiment: Synergistic antibacterial activity against multidrug-resistant Staphylococcus aureus isolate 2901 in presence of cloxacillin by broth microdilution assay; type: functional
Summary of the method: (§3)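 CLSI broth microdilution on clinical MRSA isolates. MICs were measured for the β-lactam alone, the test agent alone and the two combined. Compounds were dissolved in DMSO, and growth inhibition was scored by eye. FIC index is the sum, over both agents, of MIC in combination divided by MIC alone. An FIC index ≤0.5 was taken as synergy.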

[17] = system: Staphylococcus aureus; experiment: Synergistic antibacterial activity against multidrug-resistant Staphylococcus aureus isolate 256 assessed as fractional Inhibitory concentration index in presence of cloxacillin by broth microdilution assay; type: functional
[18] = system: Staphylococcus aureus; experiment: Antibacterial activity against multidrug-resistant Staphylococcus aureus isolate 2919 by broth microdilution assay; type: functional; summary of the method: as §2
[19] = system: Staphylococcus aureus; experiment: Synergistic antibacterial activity against multidrug-resistant Staphylococcus aureus isolate 2895 in presence of methicillin by broth microdilution assay; type: functional; summary of the method: as §3
[20] = system: Staphylococcus aureus; experiment: Synergistic antibacterial activity against multidrug-resistant Staphylococcus aureus isolate 2901 in presence of cefuroxime by broth microdilution assay; type: functional; summary of the method: as §3
[21] = system: Staphylococcus aureus; experiment: Synergistic antibacterial activity against multidrug-resistant Staphylococcus aureus isolate 358 in presence of meropenem by broth microdilution assay; type: functional
[22] = system: Staphylococcus aureus; experiment: Synergistic antibacterial activity against multidrug-resistant Staphylococcus aureus isolate 85 in presence of cefuroxime by broth microdilution assay; type: functional
[23] = system: Staphylococcus aureus; experiment: Synergistic antibacterial activity against multidrug-resistant Staphylococcus aureus isolate 200 assessed as fractional Inhibitory concentration index in presence of amoxicillin by broth microdilution assay; type: functional
Summary of the method: (§4)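 CLSI broth microdilution run on clinical MRSA isolates with each β-lactam alone, the test agent alone, and the two combined; agents dissolved in DMSO. Growth inhibition was read by eye. FIC index = FIC(compound) + FIC(β-lactam), where each FIC is the MIC in combination divided by the MIC alone. An index ≤0.5 was taken as synergy.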

[24] = system: Staphylococcus aureus; experiment: Synergistic antibacterial activity against multidrug-resistant Staphylococcus aureus isolate 1344 in presence of methicillin by broth microdilution assay; type: functional; summary of the method: as §1
[25] = system: Staphylococcus aureus; experiment: Synergistic antibacterial activity against multidrug-resistant Staphylococcus aureus isolate 3267 in presence of cefuroxime by broth microdilution assay; type: functional; summary of the method: as §3
[26] = system: Staphylococcus aureus; experiment: Synergistic antibacterial activity against multidrug-resistant Staphylococcus aureus isolate 774 in presence of amoxicillin by broth microdilution assay; type: functional
[27] = system: Staphylococcus aureus; experiment: Synergistic antibacterial activity against multidrug-resistant Staphylococcus aureus isolate 2895 assessed as fractional Inhibitory concentration index in presence of cefuroxime by broth microdilution assay; type: functional
[28] = system: Staphylococcus aureus; experiment: Synergistic antibacterial activity against multidrug-resistant Staphylococcus aureus isolate 1402 in presence of cefuroxime by broth microdilution assay; type: functional; summary of the method: as §1
[29] = system: Staphylococcus aureus; experiment: Synergistic antibacterial activity against multidrug-resistant Staphylococcus aureus isolate 1136 in presence of meropenem by broth microdilution assay; type: functional; summary of the method: as §1
[30] = system: Staphylococcus aureus; experiment: Synergistic antibacterial activity against multidrug-resistant Staphylococcus aureus isolate 3267 assessed as fractional Inhibitory concentration index in presence of amoxicillin by broth microdilution assay; type: functional
[31] = system: Staphylococcus aureus; experiment: Synergistic antibacterial activity against multidrug-resistant Staphylococcus aureus isolate 2728 assessed as fractional Inhibitory concentration index in presence of methicillin by broth microdilution assay; type: functional
[32] = system: Staphylococcus aureus; experiment: Synergistic antibacterial activity against multidrug-resistant Staphylococcus aureus isolate 3589 in presence of cloxacillin by broth microdilution assay; type: functional
[33] = system: Staphylococcus aureus; experiment: Synergistic antibacterial activity against multidrug-resistant Staphylococcus aureus isolate 200 in presence of methicillin by broth microdilution assay; type: functional; summary of the method: as §1
[34] = system: Staphylococcus aureus; experiment: Synergistic antibacterial activity against multidrug-resistant Staphylococcus aureus isolate 2516 assessed as fractional Inhibitory concentration index in presence of cefuroxime by broth microdilution assay; type: functional; summary of the method: as §4
[35] = system: Staphylococcus aureus; experiment: Synergistic antibacterial activity against multidrug-resistant Staphylococcus aureus isolate 2728 in presence of cefuroxime by broth microdilution assay; type: functional; summary of the method: as §3
[36] = system: Staphylococcus aureus; experiment: Synergistic antibacterial activity against multidrug-resistant Staphylococcus aureus isolate 3589 in presence of cefuroxime by broth microdilution assay; type: functional
[37] = system: Staphylococcus aureus; experiment: Synergistic antibacterial activity against multidrug-resistant Staphylococcus aureus isolate 358 in presence of amoxicillin by broth microdilution assay; type: functional

CCCCCCCCCNc1ccc(F)c(C(N)=O)c1F
fractional inhibitory concentration index (FICI) [1]: 0.3
MIC [2]: 0.5 µg/mL
MIC [3]: 4 µg/mL
MIC [4]: 32 µg/mL (≈ 107 µM)
fractional inhibitory concentration index (FICI) [5]: 0
AUC(0-inf) [6]: 1600 ng·h/mL
MIC [7]: 2 µg/mL
MIC [8]: 4 µg/mL
fractional inhibitory concentration index (FICI) [9]: 0.1
fractional inhibitory concentration index (FICI) [10]: 4
fractional inhibitory concentration index (FICI) [11]: 1.1
MIC [12]: 16 µg/mL (≈ 53.6 µM)
MIC [13]: 16 µg/mL
MIC [14]: 2 µg/mL
fractional inhibitory concentration index (FICI) [15]: 0.5
MIC [16]: 0.5 µg/mL
fractional inhibitory concentration index (FICI) [17]: 0.1
MIC [18]: 16 µg/mL (≈ 53.6 µM)
MIC [19]: 4 µg/mL
MIC [20]: 2 µg/mL
MIC [21]: 16 µg/mL
MIC [22]: 2 µg/mL
fractional inhibitory concentration index (FICI) [23]: 0
MIC [24]: 4 µg/mL
MIC [25]: 2 µg/mL
MIC [26]: 8 µg/mL
fractional inhibitory concentration index (FICI) [27]: 0.3
MIC [28]: 2 µg/mL
MIC [29]: 8 µg/mL
fractional inhibitory concentration index (FICI) [30]: 0.3
fractional inhibitory concentration index (FICI) [31]: 0.2
MIC [32]: 2 µg/mL
MIC [33]: 4 µg/mL
fractional inhibitory concentration index (FICI) [34]: 0.1
MIC [35]: 2 µg/mL
MIC [36]: 2 µg/mL
MIC [37]: 4 µg/mL
